In brackets after ≈: the same amount, converted by molar mass.
Columns and labels:
[1] = (§1) AUC (0 to infinity) in rat at 2 mg/kg, po; type: ADME, organism-based; design: dose 2 mg/kg, route oral, time infinity; details: in vivo
[2] = molecular target: T1, Receptor-interacting serine/threonine-protein kinase 1 (Homo sapiens, UniProt Q13546); experiment: Inhibition of human RIP1 (1 to 375 residues) expressed in baculovirus infected insect cells preincubated for 1 hr followed by ATP addition measured after 5 hrs by ADP-Glo luminescence assay
T1 sequence (Q13546 whole entry): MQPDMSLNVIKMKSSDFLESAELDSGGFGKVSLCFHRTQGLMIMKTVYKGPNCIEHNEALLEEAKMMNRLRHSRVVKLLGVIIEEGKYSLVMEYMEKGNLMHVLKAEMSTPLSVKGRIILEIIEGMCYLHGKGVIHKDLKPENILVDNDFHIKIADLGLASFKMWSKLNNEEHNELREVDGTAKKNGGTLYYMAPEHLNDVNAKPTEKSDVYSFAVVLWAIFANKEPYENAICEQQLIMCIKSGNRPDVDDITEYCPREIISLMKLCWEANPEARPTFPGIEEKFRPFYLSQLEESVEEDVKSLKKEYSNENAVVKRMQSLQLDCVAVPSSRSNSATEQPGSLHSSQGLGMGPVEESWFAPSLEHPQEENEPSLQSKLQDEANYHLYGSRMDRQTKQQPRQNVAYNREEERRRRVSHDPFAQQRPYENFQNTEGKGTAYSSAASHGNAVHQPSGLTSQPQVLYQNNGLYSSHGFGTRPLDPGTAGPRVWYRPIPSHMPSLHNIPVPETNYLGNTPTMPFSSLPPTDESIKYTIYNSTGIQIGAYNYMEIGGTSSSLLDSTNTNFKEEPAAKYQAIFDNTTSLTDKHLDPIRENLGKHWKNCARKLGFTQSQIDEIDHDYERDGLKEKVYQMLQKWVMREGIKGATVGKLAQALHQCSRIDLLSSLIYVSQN

[3] = Lipophilicity, log D of the compound at pH 7.4 by RP-HPLC method; type: physicochemical; details: buffer
How it was run: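 Chromatographic hydrophobicity index (CHI) log D at pH 7.4, calculated from the retention time in a fast-gradient reverse-phase HPLC run.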

[4] = molecular target: T1, Receptor-interacting serine/threonine-protein kinase 1; experiment: Displacement of (14-(2-{[3-({2-{[4-(cyanomethyl)phenyl]amino}-6-[(5-cyclopropyl-1H-pyrazol-3-yl)-amino]-4-pyrimidinyl}amino)propyl]amino}-2-oxoethyl)-16,16,18,18-tetramethyl-6,7,7a,8a,9,10,16,18-octahydrobenzo[2'',3'']indolizino-[8'',7'':5',6']pyrano[3',2':3,4]pyrido[1,2-a]indol-5-ium-2-sulfonate from human RIP1 (1 to 375 residues) expressed in baculovirus infected insect cells measured for 50 min
[5] = Drug level in rat hepatocytes treated with GSK2982772 at 10 uM measured up to 4 hrs; type: ADME, cell-based, Hepatocyte
How it was run: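 Compound at 10 μM was incubated with hepatocyte suspensions at 1 million cells/mL. Incubation ran at 37°C under 5% CO2:95% O2 for up to 4 h.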

[6] = tested on: Rattus norvegicus; experiment: as §1; type: ADME, organism-based; design: dose 2 mg/kg, route oral, time infinity; details: in vivo, BLD = below limit of detection
[7] = Solubility of the compound in FaSSIF; type: physicochemical
[8] = tested on: Rattus norvegicus; experiment: Volume of distribution in rat at 2 mg/kg, po; type: ADME, organism-based; details: in vivo
[9] = Clearance in rat at 2 mg/kg, po; type: ADME, organism-based; details: in vivo

Row | SMILES | AUC(0-inf) [1] | IC50 [2] | chromatographic logD [3] | IC50 [4] | also measured
1 | CC(=O)Nc1ccc2c(c1)N(C)C(=O)[C@@H](NC(=O)c1cc(Cc3ccccc3)on1)CO2 | 450 ng·h/mL | 0.32 nM |  |  | 
2 | O=C(N[C@H]1CCOc2ccccc2NC1=O)c1cc(Cc2ccccc2)on1 | 380 ng·h/mL |  |  | 200 nM | 
3 | CN1C(=O)[C@@H](NC(=O)c2cc(CN3CCCCC3)on2)COc2ccccc21 |  |  |  | > 10000 nM | 
4 | O=C(N[C@H]1COCCNC1=O)c1cc(Cc2ccccc2)on1 |  |  |  | > 10000 nM | 
5 | Cc1cc(C(=O)N[C@H]2COc3ccccc3N(C)C2=O)no1 |  |  |  | 12600 nM | 
6 | CCCCCc1cc(C(=O)N[C@H]2COc3ccccc3N(C)C2=O)no1 |  |  |  | 100 nM | 
7 | CN1C(=O)[C@@H](NC(=O)c2cc(CC3CCCCC3)on2)COc2ccccc21 |  |  |  | 251 nM | 
8 | CN1C(=O)[C@@H](N)COc2ccccc21 |  |  |  |  | Drug metabolism [5]: Metabolite_Detected
9 | C[C@]1(NC(=O)c2cc(Cc3ccccc3)on2)COc2ccccc2NC1=O |  |  |  | > 10000 nM | 
10 | CN(C(=O)c1cc(Cc2ccccc2)on1)[C@H]1COc2ccccc2NC1=O |  |  |  | > 10000 nM | 
11 | O=C(O)c1n[nH]c(Cc2ccccc2)n1 |  |  |  |  | Drug metabolism [5]: Metabolite_Detected
12 | O=C(N[C@H]1COc2ccccc2NC1=O)c1cc(Cc2ccccc2)on1 | 2200 ng·h/mL |  |  |  | 
13 | CN1C(=O)[C@@H](NC(=O)c2nnc(Cc3ccccc3)o2)COc2ccccc21 | 130 ng·h/mL | 0.79 nM | 4.9 |  | 
14 | COC(=O)Nc1ccc2c(c1)N(C)C(=O)[C@@H](NC(=O)c1cc(Cc3ccccc3)on1)CO2 | 1100 ng·h/mL | 0.32 nM |  |  | 
15 | O=C(N[C@H]1CO[C@@H]2CCCC[C@H]2NC1=O)c1cc(Cc2ccccc2)on1 |  |  |  | > 10000 nM | 
16 | O=C(N[C@H]1COc2ccccc2NC1=O)c1n[nH]c(Cc2ccccc2)n1 |  |  |  |  | Drug metabolism [5]: Metabolite_Detected
17 | O=C(N[C@@H]1CNc2ccccc2OC1)c1cc(Cc2ccccc2)on1 |  |  |  | > 10000 nM | 
18 | CN1C(=O)[C@@H](NC(=O)c2cc(Cc3ccccc3)on2)COc2ccc(-c3n[nH]c(=O)o3)cc21 | 2100 ng·h/mL | 0.5 nM | 4.4 |  | solubility [7]: 8 µg/mL (≈ 17.3 µM)
19 | CN1C(=O)[C@@H](NC(=O)c2cc(Cc3ccccc3)on2)COc2ccccc21 | 380 ng·h/mL |  | 5.9 |  | Vd [8]: 8.5 L/kg; solubility [7]: 30 µg/mL (≈ 79.5 µM); CL/F [9]: 69 mL/min/kg
20 | CN1C(=O)[C@@H](NC(=O)c2cc(Cc3ccccc3)on2)COc2ccc(NS(C)(=O)=O)cc21 |  | 0.63 nM |  |  | 
21 | CC(C)Cc1cc(C(=O)N[C@H]2COc3ccccc3N(C)C2=O)no1 |  |  |  | 1600 nM | 
22 | CN1C(=O)[C@@H](NC(=O)c2n[nH]c(C(O)c3ccccc3)n2)COc2ccccc21 (some centres not stated) |  |  |  |  | Drug metabolism [5]: Metabolite_Detected
23 | O=C(NC1Cc2ccccc2NC1=O)c1cc(Cc2ccccc2)on1 (configuration not stated) |  |  |  | > 10000 nM | 

Second part, led by results:

Row | AUC(0-inf) [1] | IC50 [2] | chromatographic logD [3] | IC50 [4] | SMILES | also measured
24 | 600 ng·h/mL | 1 nM |  |  | CN1C(=O)[C@@H](NC(=O)c2cc(Cc3ccccc3)on2)COc2ccc(-c3cc[nH]n3)cc21 | 
25 | 1300 ng·h/mL | 1 nM | 4.6 |  | CN1C(=O)[C@@H](NC(=O)c2cn(Cc3ccccc3)nn2)COc2ccccc21 | 
26 | 82 ng·h/mL | 5 nM | 6 |  | CN1C[C@H](NC(=O)c2cc(Cc3ccccc3)on2)C(=O)N(C)c2ccccc21 | 
27 | 7 ng·h/mL |  | 6 |  | CN1C(=O)[C@@H](NC(=O)c2cc(Cc3ccccc3)on2)CCc2ccccc21 | 
28 | 55 ng·h/mL | 0.05 nM | 5.6 |  | CN1C(=O)[C@@H](NC(=O)c2ncc(Cc3ccccc3)o2)COc2ccccc21 | 
29 |  |  | 6.5 |  | CN1C(=O)[C@@H](NC(=O)c2ncc(Cc3ccccc3)s2)COc2ccccc21 | 
30 | 660 ng·h/mL | 0.4 nM | 4.2 |  | CN1C(=O)[C@@H](NC(=O)c2cn(Cc3ccccc3)cn2)COc2ccccc21 | 
31 |  |  | 5.4 | 794 nM | CN1C(=O)[C@@H](NC(=O)c2coc(Cc3ccccc3)n2)COc2ccccc21 | 
32 |  |  | 6.2 |  | CN1C(=O)[C@@H](NC(=O)c2cc(Cc3ccccc3)on2)CSc2ccccc21 | AUC [6]: Bld
33 | 240 ng·h/mL | 0.079 nM | 5 |  | CN1C(=O)[C@@H](NC(=O)c2nnn(Cc3ccccc3)n2)COc2ccccc21 | 
34 |  | 2 nM | 6.4 |  | CN1C(=O)[C@@H](NC(=O)c2cc(Cc3ccccc3)ccn2)COc2ccccc21 | 
35 | 170 ng·h/mL | 0.4 nM | 5.4 |  | CN1C(=O)[C@@H](NC(=O)c2cc(Cc3ccccc3)n(C)n2)COc2ccccc21 | 
36 | 33 ng·h/mL | 0.5 nM | 5.4 |  | CN1C(=O)[C@@H](NC(=O)c2noc(Cc3ccccc3)n2)COc2ccccc21 | 
37 |  |  | 6.3 | 251 nM | CN1C(=O)[C@@H](NC(=O)c2cccc(Cc3ccccc3)c2)COc2ccccc21 | 
38 | 280 ng·h/mL | 0.63 nM | 4.2 |  | CN1C(=O)[C@@H](NC(=O)c2ncn(Cc3ccccc3)n2)COc2ccccc21 | 
39 |  |  |  | > 10000 nM | O=C(N[C@H]1COc2ccccc2N(C2CC2)C1=O)c1cc(Cc2ccccc2)on1 | 
40 | 800 ng·h/mL |  | 5 |  | CN1C(=O)[C@@H](NC(=O)c2cc(Cc3ccccc3)on2)CNc2ccccc21 | solubility [7]: 97 µg/mL (≈ 258 µM)
41 |  |  |  | 3160 nM | CCN1C(=O)[C@@H](NC(=O)c2cc(Cc3ccccc3)on2)COc2ccccc21 | 
42 |  |  | 3.8 | 1260 nM | CN1C(=O)[C@@H](NC(=O)c2c[nH]c(Cc3ccccc3)n2)COc2ccccc21 | 
43 | 2900 ng·h/mL |  | 4 | 63 nM | CN1C(=O)[C@@H](NC(=O)c2cnn(Cc3ccccc3)c2)COc2ccccc21 | 

— ChEMBL document CHEMBL3997808 (J Med Chem, 2017)
